In article PMC10205783 (Immuno-Oncology and Technology, 2023):
pIC50: −log10 of the molar value. In brackets after ≈: the same amount, converted by molar mass.

Columns and labels:
[1] = tested on: circulating LPA C18:2; assay: Pharmacodynamics in male CD1 mice: circulating LPA C18:2 after oral dose; format: in vivo
[2] = tested on: stimulated human primary cells (lung epithelial cells and fibroblasts; lung fibroblasts only; renal epithelial cells with lung fibroblasts); assay: BioMAP Fibrosis phenotypic screening panel; format: cell-based; conditions: 6 μM, 48 h, TGF-β and TNF-α stimulated co-cultures
Procedure, shortened: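 Three co-culture systems of human primary cells: lung epithelial cells with lung fibroblasts, lung fibroblasts alone, renal epithelial cells with lung fibroblasts. Cells stimulated with TGF-β and TNF-α, then exposed 48 h to test compound at 0.24, 1.2 and 6 μM. Biomarkers quantified by ELISA. Significance envelope: 95% CI bounds of historical vehicle controls.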

[3] = tested on: circulating LPA C18:2; assay: First-in-human single ascending oral dose study: LPA C18:2 pharmacodynamics; format: in vivo, healthy male volunteers
[4] = target: hERG tail current (Homo sapiens, UniProt Q12809); assay: GLP hERG assay; format: cell-based
[5] = target: 5-HT2B (Homo sapiens, UniProt P41595); assay: 5-HT2B antagonist confirmation; format: biochemical
[6] = Pharmacokinetics in male CD1 mice: plasma exposure after oral gavage; format: in vivo; conditions: male CD1 mice, 3, 10 and 30 mg/kg oral gavage
[7] = First-in-human single ascending oral dose study: safety and pharmacokinetics
[8] = tested on: tumor-infiltrating lymphocyte (TIL) migration; conditions: LPA chemorepulsion of T cells; cited from earlier work
[9] = In vitro toxicology; conditions: based on absence of in vitro toxicology findings
[10] = tested on: 4T1 tumors; assay: 4T1 metastasis assay with resection of the primary tumor; format: in vivo, BALB/c mice
Procedure, shortened: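 Female BALB/c mice implanted surgically with 4T1 cells in the mammary fat-pad, n = 12 per group. Primary tumour resected at day 15 and weighed. Test compound 100 mg/kg b.i.d. by oral gavage. Lungs and bone marrow harvested 20 days after resection. Lungs fixed and H&E-stained for metastases. Bone marrow flushed from hind limbs, cultured in complete medium with 6-thioguanine 10 μg/ml, colonies crystal violet-stained.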

[11] = tested on: cardiovascular and neurobehavioral functions; assay: GLP safety pharmacology, cardiovascular and neurobehavioral functions in dogs; format: in vivo
[12] = tested on: E0771 tumors; assay: E0771 orthotopic breast cancer model; format: in vivo, C57BL/6 mice
[13] = tested on: respiratory functions; assay: GLP safety pharmacology, respiratory functions in rats; format: in vivo
[14] = 4-week GLP toxicology study in rats; format: in vivo
[15] = tested on: LPA1, LPA2, LPA3, LPA5, S1P1, S1P2, SP3, S1P4 and S1P5; SafetyScreen44 panel; assay: Off-target profiling on lipid receptor panel and SafetyScreen44 panel; format: binding
[16] = target: 5-hydroxytryptamine 2B (5-HT2B) receptor (Homo sapiens, UniProt P41595); assay: 5-HT2B receptor binding; conditions: only hit of the panels
[17] = tested on: bleomycin-induced pulmonary fibrosis; assay: Bleomycin-induced pulmonary fibrosis; format: in vivo, C57BL/6 mice
Procedure, shortened: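 Anaesthetised male C57BL/6 mice given intranasal bleomycin (0.6 mg/ml) or saline. Test compound 10 mg/kg or methocel/PBS vehicle by oral gavage twice daily from day 0 for 21 days; body weight monitored. Day 21: terminal plasma; BALF by two ice-cold saline lavages via tracheal cannula, supernatant after centrifugation. LPA species by LC-MS/MS; Mann–Whitney test.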

[18] = 4-week GLP toxicology study in dogs; format: in vivo
[19] = phase II, IPF patients, cited from earlier work
[20] = tested on: bleomycin-induced pulmonary fibrosis; conditions: mouse; cited from earlier work
[21] = single oral dose, healthy male volunteers
[22] = 4T1, 20 days after removal of primary tumor

Chain of 5-HT2B (P41595 whole entry, species assumed): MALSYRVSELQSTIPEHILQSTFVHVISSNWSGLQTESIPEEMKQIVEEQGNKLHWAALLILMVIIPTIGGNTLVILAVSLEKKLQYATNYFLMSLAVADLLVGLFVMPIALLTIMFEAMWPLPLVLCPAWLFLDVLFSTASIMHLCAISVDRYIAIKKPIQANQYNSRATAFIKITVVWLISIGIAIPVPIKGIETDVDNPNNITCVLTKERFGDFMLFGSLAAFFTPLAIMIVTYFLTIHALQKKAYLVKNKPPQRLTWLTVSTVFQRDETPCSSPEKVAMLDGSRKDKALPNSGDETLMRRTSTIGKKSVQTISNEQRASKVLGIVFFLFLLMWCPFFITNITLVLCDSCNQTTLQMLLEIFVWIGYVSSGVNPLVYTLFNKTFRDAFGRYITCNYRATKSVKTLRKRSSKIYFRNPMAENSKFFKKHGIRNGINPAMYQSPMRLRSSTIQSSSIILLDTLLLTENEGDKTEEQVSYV
Chain of 5-hydroxytryptamine 2B (5-HT2B) receptor (P41595 whole entry): as the sequence (P41595 whole entry, species assumed) above
Chain of hERG tail current (Q12809 whole entry): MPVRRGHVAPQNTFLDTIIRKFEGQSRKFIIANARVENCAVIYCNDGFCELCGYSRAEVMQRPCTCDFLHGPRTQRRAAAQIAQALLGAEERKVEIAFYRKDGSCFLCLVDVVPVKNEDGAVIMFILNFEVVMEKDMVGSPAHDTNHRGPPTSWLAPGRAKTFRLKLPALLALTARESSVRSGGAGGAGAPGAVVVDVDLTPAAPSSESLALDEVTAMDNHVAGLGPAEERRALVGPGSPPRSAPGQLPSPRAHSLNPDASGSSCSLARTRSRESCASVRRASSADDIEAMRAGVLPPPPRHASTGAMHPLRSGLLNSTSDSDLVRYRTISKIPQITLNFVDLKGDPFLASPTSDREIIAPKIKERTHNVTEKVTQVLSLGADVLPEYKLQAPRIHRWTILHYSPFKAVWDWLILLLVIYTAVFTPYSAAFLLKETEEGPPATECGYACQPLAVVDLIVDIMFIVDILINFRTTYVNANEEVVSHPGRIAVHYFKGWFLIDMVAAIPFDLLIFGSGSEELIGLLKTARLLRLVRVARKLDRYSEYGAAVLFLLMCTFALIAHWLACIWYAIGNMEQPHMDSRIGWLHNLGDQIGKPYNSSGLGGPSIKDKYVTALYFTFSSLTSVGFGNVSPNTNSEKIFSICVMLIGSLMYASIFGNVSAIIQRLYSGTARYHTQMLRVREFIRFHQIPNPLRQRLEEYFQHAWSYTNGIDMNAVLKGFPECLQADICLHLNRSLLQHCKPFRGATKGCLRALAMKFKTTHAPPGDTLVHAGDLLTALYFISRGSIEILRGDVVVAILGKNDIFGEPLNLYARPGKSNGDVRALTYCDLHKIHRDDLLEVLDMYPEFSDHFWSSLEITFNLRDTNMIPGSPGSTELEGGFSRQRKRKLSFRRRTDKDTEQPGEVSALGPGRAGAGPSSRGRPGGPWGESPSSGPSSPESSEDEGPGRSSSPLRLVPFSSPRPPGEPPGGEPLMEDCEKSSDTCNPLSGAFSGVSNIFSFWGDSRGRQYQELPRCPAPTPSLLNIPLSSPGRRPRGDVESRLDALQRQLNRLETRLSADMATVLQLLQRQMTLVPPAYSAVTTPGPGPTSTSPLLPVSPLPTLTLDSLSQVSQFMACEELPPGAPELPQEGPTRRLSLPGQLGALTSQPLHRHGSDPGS

In the case of `C[C@H](NC(=O)CCc1nc2cccnc2n1Cc1ccc(OC(F)(F)F)cc1)c1ccc(Cl)cc1` [IOA-289], the ED50 ([1]; Mus musculus, po, 1 h, read-out: ED50, reduction of circulating LPA C18:2) was roughly 3 mg/kg, the “reduction of circulating LPA C18:2” value ([1]; male CD1 mice, 3, 10 and 30 mg/kg oral gavage) was “dose-dependent reduction” and the “activity of EGFR” value [2] was “significantly decreased”. For the same compound, the “activity of MCP-1” value [2] was “significantly decreased”, the “activity of collagen III (Col-III)” value [2] was “significantly decreased” and the “activity of sIL-6” value [2] was “significantly decreased”. The “activity of sIL-8” value [2] was “significantly decreased”, the “activity of sVEGF” value [2] was “significantly decreased” and the “activity of αSMA” value [2] was “significantly decreased”. The IC50 ([3]; Homo sapiens, po, read-out: IC50 on % LPA C18:2 reduction from baseline) was 0.015 µg/mL (≈ 0.0298 µM), the “circulating levels of LPA C18:2” value ([3]; maximal inhibition at cohorts 4 and 5 dose levels) was “dose-related decrease” and the “time of peak inhibition of LPA C18:2 after dose” value ([3]; single oral dose) was 1 to 2 h. The pIC50 [4] was 5.99, the pIC50 [5] was 5.60 and the plasma exposure [6] was “dose-proportional increase”. The Tmax ([7]; male, human, in vivo, po) was 1 h, the “maximum plasma concentrations versus dose” value ([7]; single ascending oral doses, five cohorts) was “increased dose proportionally” and the adverse events [7, 21] was “no adverse events reported”. The safety and tolerability [7, 21] was “well tolerated”, the “TIL migration in vitro” value [8] was “can rescue” and the “risk for genotoxicity, phototoxicity and cytotoxicity” value [9] was “low risk”. For the same compound, the “bone metastases (colony formation assay from bone marrow)” value [10, 22] was “marked reduction”, the “metastatic burden in lungs (histology)” value [10, 22] was “marked reduction” and the primary tumor growth ([10]; 4T1, primary tumor resected at day 15) was “no effect”. For the same compound, the “effects on cardiovascular (including QTc changes) and neurobehavioral functions” value [11] was “no relevant effects”, the tumor growth ([12]; E0771, 30 mg/kg b.i.d. oral from day 3 to day 40, compared with control group) was “reduced the tumor growth” and the complete tumor eradication ([12]; E0771, n = 10 per group) was “complete tumor eradication in two mice”. The “effects on respiratory functions” value [13] was “no relevant effects”, the NOAEL at 4 weeks ([14]; rat, in vivo, po) was 300 mg/kg/day and the “main target organs for toxicity” value ([14]; rats, all findings reversible) was “the liver, the bone marrow and the stomach in both sexes and additionally the kidneys, the testes and thyroids in males”. The off-target interactions [15] was “no to minimal potential off-target interactions”, the “binding to 5-HT2B receptor” value [16] was “sub-micromolar binding” and the “LPA C18:2 levels in BALF” value ([17]; BLM model, day 21) was “significantly reduced”. The “LPA C18:2 levels in plasma” value ([17]; BLM model, day 21) was “significantly reduced”, the “severity of the BLM model followed by body weight” value ([17]; compared with vehicle treatment) was “alleviated the severity substantially” and the NOAEL at 4 weeks ([18]; dog, in vivo, po) was 60 mg/kg/day. For the same compound, the “main target organs for toxicity” value ([18]; dogs) was “the gastrointestinal tract, the liver, the bladder and the parotid gland”.
In the case of `CCc1nc2c(C)cc(N3CCN(CC(=O)N4CC(O)C4)CC3)cn2c1N(C)c1nc(-c2ccc(F)cc2)c(C#N)s1` [ziritaxestat, 2-[[2-ethyl-6-[4-[2-(3-hydroxyazetidin-1-yl)-2-oxo-ethyl]piperazin-1-yl]-8-methyl-imidazo[1,2-a]pyridin-3-yl]-methyl-amino]-4-(4-fluorophenyl)thiazole-5-carbonitrile], the “plasma LPA C18:2 levels” value ([19]; 12 weeks) is listed as “reducing”, the tolerability ([19]; 12 weeks) is listed as “well tolerated” and the forced vital capacity ([19]; after 12 weeks of treatment) is listed as “stabilizing”. For the same compound, the “efficacy in bleomycin-induced pulmonary fibrosis model” value [20] was “demonstrated efficacy”.
